Laboratory results taken from publication PMC5987874 (The Journal of General Physiology, 2018).
Changes are numbered by the printed parent chain. “And” between values parts separate entries of the source, which are not always exact repeats. Equal entries are not always repeated. Where two headings read alike, the source gives them in different places.

How the values were obtained:
Test in all cases: Whole-cell voltage clamp, Zn^2+ modulation of GAQ gating
Assay type in all cases: cell-based
human Hv1 WT = target: T1, human Hv1 WT (Homo sapiens, UniProt Q96D96)
T1 sequence (Q96D96 1-273): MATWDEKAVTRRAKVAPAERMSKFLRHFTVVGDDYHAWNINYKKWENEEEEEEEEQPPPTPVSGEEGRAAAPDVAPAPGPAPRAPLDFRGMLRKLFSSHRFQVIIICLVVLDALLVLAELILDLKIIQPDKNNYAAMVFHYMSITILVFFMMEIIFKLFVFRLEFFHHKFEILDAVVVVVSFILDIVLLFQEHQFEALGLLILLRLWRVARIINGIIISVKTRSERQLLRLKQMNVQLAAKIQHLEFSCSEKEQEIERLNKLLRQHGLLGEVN
Summary of the method: (§1)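 Whole-cell patch clamp at ~21°C. Pipette and bath (mM): ~80 TMA-MeSO3, 100 Bis-Tris, 8 HCl, pH 6.5, 310–320 mOsm. ZnCl2 was diluted into bath solution and applied by gravity superfusion, at least 2 min per change. Test step voltage was set per construct from its V0.5. G_STEP = end-of-step current/(V−V_REV). Effect = 1 − G_Zn/G_control, fitted to the Hill equation. IC50 and nH are means ± SEM from separate cells. ΔpIC50 was tested by unpaired t test, P<0.05.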

[1] = target: T2, human Hv1 E119A (E^1.58A) (Homo sapiens, UniProt Q96D96, E119A)
T2 sequence (Q96D96 1-273 E119A): T1 sequence (Q96D96 1-273) with E119A
Summary of the method: as §1

[2] = target: T3, human Hv1 E119H (E^1.58H) (Homo sapiens, UniProt Q96D96, E119H)
T3 sequence (Q96D96 1-273 E119H): T1 sequence (Q96D96 1-273) with E119H
Summary of the method: as §1

human Hv1 D130H-H140A = target: T4, human Hv1 D130H-H140A (Homo sapiens, UniProt Q96D96, D130H/H140A)
T4 sequence (Q96D96 1-273 D130H/H140A): T1 sequence (Q96D96 1-273) with D130H, H140A
Summary of the method: as §1

[3] = target: T5, human Hv1 D185H (D^3.61H) (Homo sapiens, UniProt Q96D96, D185H)
T5 sequence (Q96D96 1-273 D185H): T1 sequence (Q96D96 1-273) with D185H
Summary of the method: as §1

[4] = target: T6, human Hv1 D112N (D^1.51N) (Homo sapiens, UniProt Q96D96, D112N)
T6 sequence (Q96D96 1-273 D112N): T1 sequence (Q96D96 1-273) with D112N
Summary of the method: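 Zn2+ effect was read from tail current, not end-of-step current. Whole-cell recording at ~21°C with pH 6.5 pipette and bath solutions (mM: ~80 TMA-MeSO3, 100 Bis-Tris, 8 HCl). ZnCl2 was diluted in bath solution and gravity-superfused, at least 2 min per change. Concentration–response was fitted to the Hill equation, with IC50 values from separate cells. ΔpIC50 was compared by unpaired Student's t test, P<0.05.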

[5] = target: human Hv1 H140A-D185H-H193A-R205H (Homo sapiens, UniProt Q96D96, D185H/H140A/H193A/R205H)
Summary of the method: as §1

[6] = VSTEP 100 mV, calculated as log (IC50)
[7] = VSTEP 120 mV, calculated as log (IC50)
[8] = read-out: IC50, fit of the mean data to a Hill function, Fig. 3C

Chain of human Hv1 H140A-D185H-H193A-R205H (Q96D96 whole entry H140A/D185H/H193A/R205H): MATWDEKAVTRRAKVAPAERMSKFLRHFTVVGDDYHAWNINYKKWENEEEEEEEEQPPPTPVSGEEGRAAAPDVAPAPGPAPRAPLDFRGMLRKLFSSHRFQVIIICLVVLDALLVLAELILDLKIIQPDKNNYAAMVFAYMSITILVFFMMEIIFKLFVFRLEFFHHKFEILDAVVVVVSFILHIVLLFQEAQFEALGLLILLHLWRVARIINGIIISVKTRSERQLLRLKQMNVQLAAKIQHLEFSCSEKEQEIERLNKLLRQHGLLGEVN

nH, fit of the mean data to a Hill function (human Hv1 WT; Fig. 2C): 0.8 | Hill value (human Hv1 WT; VSTEP 100 mV): 0.81 | pIC50 (human Hv1 WT; [6]): 5.44 | Mean ΔpIC50 = (pIC50_1 - pIC50_2) ([1]; E119A vs WT): −0.28 | nH, fit of the mean data to a Hill function ([1]; Fig. 3C): 0.8 | Hill value ([1]; VSTEP 120 mV): 0.80 | pIC50 [1, 7]: 5.16 | IC50 [1, 8]: 6.7 µM | Mean ΔpIC50 = (pIC50_1 - pIC50_2) ([2]; E119H vs WT): 0.8 and 0.77 | nH, fit of the mean data to a Hill function ([2]; Fig. 3C): 0.9 | Hill value ([2]; VSTEP 100 mV): 1.08 | pIC50 [2, 6]: 6.22 | IC50 [2, 8]: 0.6 µM | Mean ΔpIC50 = (pIC50_1 - pIC50_2) (human Hv1 D130H-H140A; D130H-H140A vs H140A): 0.01 | nH, fit of the mean data to a Hill function (human Hv1 D130H-H140A; Fig. 4C): 0.5 | Hill value (human Hv1 D130H-H140A; VSTEP 80 mV): 0.58 | pIC50 (human Hv1 D130H-H140A; VSTEP 80 mV, calculated as log (IC50)): −4.42 | IC50 (human Hv1 D130H-H140A; read-out: IC50, fit of the mean data to a Hill function, Fig. 4C): 39.7 µM | IC50 (human Hv1 D130H-H140A; read-out: Mean IC50 @ VSTEP, VSTEP 80 mV, pH 6.5, mean of fits in separate cells): 41.5 µM | nH, fit of the mean data to a Hill function ([3]; Fig. 4D): 0.6 | Hill value ([3]; VSTEP 120 mV): 0.77 | pIC50 [3, 7]: 5.38 | IC50 ([3]; read-out: IC50, fit of the mean data to a Hill function, Fig. 4D): 6.5 µM | Mean ΔpIC50 = (pIC50_1 - pIC50_2) ([4]; D112N vs WT): −0.03 | Hill value ([4]; VSTEP 140 mV, determined from tail current): 0.76 | pIC50 ([4]; VSTEP 140 mV, determined from tail current, calculated as log (IC50)): 5.03 | IC50 ([4]; read-out: Mean IC50 @ VSTEP, VSTEP 140 mV, pH 6.5, determined from tail current): 9.5 µM | Mean ΔpIC50 = (pIC50_1 - pIC50_2) ([5]; H140A-D185H-H193A-R205H vs H140A-D185H-H193A): 0.54 | Mean pIC50 ([5]; Table 2 only, calculated as log (IC50)): −3.68
Compound: [Cl-].[Cl-].[Zn+2] [Zn^2+, ZnCl2]
